From ChEMBL document CHEMBL2150941, “Cytotoxic iridoids from the roots of Patrinia scabra” (J Nat Prod, 2012)

Assays:
[1] = tested on: HeLa; assay: Cytotoxicity against human HeLa cells after 48 hrs by MTT assay; type: functional, cell-based
Summary of the method: (§1)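 Cells kept in DMEM with 10% FBS, penicillin and streptomycin at 37 °C, 5% CO2. Seeded at 2 × 10^4 cells/well, allowed to adhere for 24 h, then exposed for 48 h to graded compound concentrations […], with 5-fluorouracil as positive control. MTT (5 mg/mL stock) added for 4 h at 37 °C, formazan dissolved in DMSO, read at 570 nm. IC50 is the mean of three independent experiments run in duplicate.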

[2] = Cytotoxicity against human MNK45 cells after 48 hrs by MTT assay; type: functional, cell-based; conditions: MNK45, 48 h; summary of the method: as §1

Structure (SMILES): COC(=O)C1=CO[C@@H](O[C@@H]2O[C@H](CO)[C@@H](O)[C@H](O)[C@H]2O)[C@@H]2[C@H](C)O[C@H](OC)C[C@H]12
- IC50 [1]: > 50 µM
- IC50 [2]: > 50 µM

Structure (SMILES): C[C@H]1C(=O)OC[C@H]2[C@@H]1C[C@H](O[C@@H]1O[C@H](CO)[C@@H](O)[C@H](O)[C@H]1O)[C@@]2(C)O [PATRISCABROSIDE I]
- IC50 [1]: > 50 µM
- IC50 [2]: > 50 µM

Structure (SMILES): C=C[C@H]1[C@H](O[C@@H]2O[C@H](CO)[C@@H](O)[C@H](O)[C@H]2O)OC=C2C(=O)OCC[C@H]21 [SWEROSIDE]
- IC50 [1]: > 50 µM
- IC50 [2]: 11.2 µM

Structure (SMILES): COC(=O)C1=CO[C@@H](O[C@@H]2O[C@H](CO)[C@@H](O)[C@H](O)[C@H]2O)[C@@H]2[C@H](C)O[C@@H](O)C[C@H]12 [MORRONISIDE]
- IC50 [1]: > 50 µM
- IC50 [2]: > 50 µM

Structure (SMILES): C[C@@H]1[C@H]2OC[C@@H]3[C@@H]1C[C@H](O)[C@@]3(C)O2
- IC50 [1]: > 50 µM
- IC50 [2]: > 50 µM

Structure (SMILES): C=C1COC(=O)[C@H]2[C@@H]1C[C@H](O)[C@@]2(C)O [JATAMANIN A]
- IC50 [1]: > 50 µM
- IC50 [2]: > 50 µM

Structure (SMILES): C[C@H]1[C@H]2C[C@H](O)[C@@](C)(O[C@@H]3O[C@H](CO)[C@@H](O)[C@H](O)[C@H]3O)[C@H]2CO[C@@H]1O [PATRIRIDOSIDE F]
- IC50 [1]: > 50 µM
- IC50 [2]: > 50 µM

Structure (SMILES): O=c1[nH]cc(F)c(=O)[nH]1 [FLUOROURACIL]
- IC50 [1]: 9.5 µM
- IC50 [2]: 12 µM

Structure (SMILES): C[C@@H]1C[C@@H]2OC=C(C=O)[C@@H]2[C@@H]1CO[C@@H]1O[C@H](CO)[C@@H](O)[C@H](O)[C@H]1O [PATRIRIDOSIDE D]
- IC50 [1]: > 50 µM
- IC50 [2]: 15.6 µM

Structure (SMILES): C[C@H]1C(=O)OC[C@H]2[C@@H]1CC[C@@]2(C)O [SCABROL A]
- IC50 [1]: > 50 µM
- IC50 [2]: > 50 µM

Structure (SMILES): C=C1CO[C@]2(CO[C@@H]3O[C@H](CO)[C@@H](O)[C@H](O)[C@H]3O)C(C)=CC[C@H]12 [PATRIRIDOSIDE G]
- IC50 [1]: > 50 µM
- IC50 [2]: 8.7 µM

Structure (SMILES): C[C@H]1[C@H]2OC[C@@H]3[C@@H]1C[C@H](O)[C@@]3(C)O2
- IC50 [1]: > 50 µM
- IC50 [2]: > 50 µM

Structure (SMILES): COC(=O)C1=CO[C@@H](O[C@@H]2O[C@H](CO)[C@@H](O)[C@H](O)[C@H]2O)[C@@H]2[C@H](C)O[C@@H](OC)C[C@H]12
- IC50 [1]: > 50 µM
- IC50 [2]: > 50 µM

Structure (SMILES): CC1=CC[C@@H]2[C@H](C)CO[C@]12CO[C@@H]1O[C@H](CO[C@@H]2OC[C@](O)(CO)[C@H]2O)[C@@H](O)[C@H](O)[C@H]1O [PATRIRIDOSIDE I]
- IC50 [1]: > 50 µM
- IC50 [2]: 30.9 µM

Structure (SMILES): C[C@@H]1C(=O)OC[C@H]2[C@@H]1C[C@H](O)[C@@]2(C)O [ISOPATRISCABROL]
- IC50 [1]: 24.5 µM
- IC50 [2]: > 50 µM

Structure (SMILES): C=C(CO)[C@H]1C[C@H](OC(=O)CC(C)C)[C@@](C)(O)[C@H]1CO[C@@H]1O[C@H](CO)[C@@H](O)[C@H](O)[C@H]1O [PATRINIOSIDE]
- IC50 [1]: > 50 µM
- IC50 [2]: 23.8 µM

Structure (SMILES): C[C@H]1C(=O)OC[C@H]2[C@@H]1C[C@H](O)[C@@]2(C)O [PATRISCABROL]
- IC50 [1]: > 50 µM
- IC50 [2]: > 50 µM

Structure (SMILES): COC(=O)C1=CO[C@@H](O[C@@H]2O[C@H](CO)[C@@H](O)[C@H](O)[C@H]2O)[C@@H]2[C@H](C)O[C@H](O)C[C@H]12
- IC50 [1]: > 50 µM
- IC50 [2]: > 50 µM

Structure (SMILES): C=C1CO[C@]2(CO[C@@H]3O[C@H](CO[C@@H]4OC[C@](O)(CO)[C@H]4O)[C@@H](O)[C@H](O)[C@H]3O)C(C)=CC[C@H]12 [PATRIRIDOSIDE H]
- IC50 [1]: > 50 µM
- IC50 [2]: 9.4 µM

Structure (SMILES): C[C@H]1C(=O)OC[C@H]2[C@@H]1CC[C@@]2(C)O[C@@H]1O[C@H](CO)[C@@H](O)[C@H](O)[C@H]1O [PATRIRIDOSIDE E]
- IC50 [1]: > 50 µM
- IC50 [2]: > 50 µM
